In ChEMBL document CHEMBL4229380, “Arylureas derived from colchicine: Enhancement of colchicine oncogene downregulation activity” (Eur J Med Chem, 2018):

Assays:
HT-29 [1] = assay: Effect on c-MYC gene expression in human HT-29 cells assessed as c-MYC level at 5 nM after 48 hrs by RT-qPCR analysis; assay type: functional
Outline: (§1)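 HT-29 cells at 70–80% confluence were seeded at 1.5×10^5 per well and left 24 h, then treated 48 h, with DMSO as control. Total RNA was extracted and VEGF-A, c-Myc and hTERT were quantified by TaqMan qPCR, normalized to β-actin and to living cell number. Results are % expression versus control, at least three measurements.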

HT-29 [2] = assay: Effect on VEGF gene expression in human HT-29 cells assessed as VEGF level at 5 nM after 48 hrs by RT-qPCR analysis; assay type: functional; outline: as §1
HT-29 [3] = assay: Effect on VEGF protein expression in human HT-29 cells assessed as secreted VEGF level in culture media at 5 nM after 48 hrs by ELISA
HeLa = assay: Antiproliferative activity against human HeLa cells after 2 days by MTT assay; assay type: functional, cell-based; settings: 48 h
Outline: (§2)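 Cells (5×10^3 per well) in DMEM with 10% FBS, glucose, glutamine and antibiotics were exposed to serial dilutions (stocks in DMSO) for 2 days at 37 °C, 5% CO2. MTT was added for 3 h, formazan was dissolved in DMSO and absorbance read at 490 nm. Viability was taken as % of untreated cells. IC50 was read graphically from three independent experiments.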

HT-29 [4] = assay: Antiproliferative activity against human HT-29 cells after 2 days by MTT assay; assay type: functional, cell-based; settings: HT-29, 48 h; outline: as §2
HT-29 [5] = assay: Induction of apoptosis in human HT-29 cells assessed as apoptotic cells at 5 nM after 48 hrs by Annexin V-FITC staining-based flow cytometric analysis (reference value: 13 +/- 3%); assay type: functional
HT-29 [6] = assay: Induction of apoptosis in human HT-29 cells assessed as necrotic cells at 5 nM after 48 hrs by Annexin V-FITC staining-based flow cytometric analysis (reference value: 2 +/- 6%); assay type: functional
MCF7 = assay: Antiproliferative activity against human MCF7 cells after 2 days by MTT assay; assay type: functional, cell-based; settings: MCF7, 48 h; outline: as §2
HT-29 [7] = assay: Effect on c-MYC protein expression in human HT-29 cells assessed as c-MYC level at 5 nM after 48 hrs by ELISA; assay type: functional
Outline: (§3)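 HT-29 cells (1.5×10^5 per well, 24 h pre-culture) were treated 48 h and washed in PBS. They were lysed in Tris pH 7.4 buffer with detergents, phosphatase inhibitors, PMSF and protease inhibitors. Lysates were adjusted to 200 µg/mL protein (Bradford) and total c-Myc or VEGFR-2 was measured by sandwich ELISA kit. Values are % of DMSO control, ≥3 measurements.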

HT-29 [8] = assay: Effect on VEGFR2 protein expression in human HT-29 cells assessed as VEGFR2 level at 5 nM after 48 hrs by ELISA; assay type: functional; outline: as §3
HEK293 = assay: Antiproliferative activity against human HEK293 cells after 2 days by MTT assay; assay type: cell-based; settings: HEK293, 48 h; outline: as §2
HT-29 [9] = assay: Induction of apoptosis in human HT-29 cells assessed as viable cells at 5 nM after 48 hrs by Annexin V-FITC staining-based flow cytometric analysis (reference value: 82 +/- 1%); assay type: functional; settings: HT-29, 48 h, read-out: Activity
HT-29 [10] = assay: Effect on hTERT gene expression in human HT-29 cells assessed as hTERT level at 5 nM after 48 hrs by RT-qPCR analysis; assay type: functional; outline: as §1
HT-29 [11] = assay: Induction of apoptosis in human HT-29 cells assessed as viable cells at 20 nM after 48 hrs by Annexin V-FITC staining-based flow cytometric analysis (reference value: 82 +/- 1%); assay type: functional; settings: HT-29, 48 h, read-out: Activity
HT-29 [12] = assay: Induction of apoptosis in human HT-29 cells assessed as apoptotic cells at 20 nM after 48 hrs by Annexin V-FITC staining-based flow cytometric analysis (reference value: 13 +/- 3%); assay type: functional
HT-29 [13] = assay: Induction of apoptosis in human HT-29 cells assessed as necrotic cells at 20 nM after 48 hrs by Annexin V-FITC staining-based flow cytometric analysis (reference value: 2 +/- 6%); assay type: functional
HT-29 [14] = assay: Induction of apoptosis in human HT-29 cells assessed as apoptotic cells at 15 nM after 48 hrs by Annexin V-FITC staining-based flow cytometric analysis (reference value: 13 +/- 3%); assay type: functional
HT-29 [15] = assay: Effect on hTERT gene expression in human HT-29 cells assessed as hTERT level at 15 nM after 48 hrs by RT-qPCR analysis; assay type: functional; outline: as §1
HT-29 [16] = assay: Effect on c-MYC protein expression in human HT-29 cells assessed as c-MYC level at 15 nM after 48 hrs by ELISA; assay type: functional; outline: as §3
HT-29 [17] = assay: Effect on VEGF protein expression in human HT-29 cells assessed as secreted VEGF level in culture media at 15 nM after 48 hrs by ELISA
HT-29 [18] = assay: Induction of apoptosis in human HT-29 cells assessed as viable cells at 15 nM after 48 hrs by Annexin V-FITC staining-based flow cytometric analysis (reference value: 82 +/- 1%); assay type: functional; settings: HT-29, 48 h, read-out: Activity
HT-29 [19] = assay: Effect on c-MYC gene expression in human HT-29 cells assessed as c-MYC level at 15 nM after 48 hrs by RT-qPCR analysis; assay type: functional; outline: as §1
HT-29 [20] = assay: Induction of apoptosis in human HT-29 cells assessed as necrotic cells at 15 nM after 48 hrs by Annexin V-FITC staining-based flow cytometric analysis (reference value: 2 +/- 6%); assay type: functional
HT-29 [21] = assay: Effect on VEGF gene expression in human HT-29 cells assessed as VEGF level at 15 nM after 48 hrs by RT-qPCR analysis; assay type: functional; outline: as §1
HT-29 [22] = assay: Effect on VEGFR2 protein expression in human HT-29 cells assessed as VEGFR2 level at 15 nM after 48 hrs by ELISA; assay type: functional; outline: as §3

Structure (SMILES) | IC50 (HeLa) | IC50 (HT-29 [4]) | IC50 (MCF7) | IC50 (HEK293) | also measured
COc1cc2c(c(OC)c1OC)-c1ccc(OC)c(=O)cc1[C@@H](NC(=O)Nc1ccc(F)cc1)CC2 | 0.01 µM | 0.005 µM | 0.01 µM | 0.013 µM | Activity (HT-29 [1]): 52%; Activity (HT-29 [2]): 59%; Activity (HT-29 [3]): 55%; Activity (HT-29 [5]): 47%; Activity (HT-29 [6]): 2%; Activity (HT-29 [7]): 105%; Activity (HT-29 [8]): 63%; viability at 0.005 µM (HT-29 [9]): 51%; Activity (HT-29 [10]): 70%
COc1cc2c(c(OC)c1OC)-c1ccc(OC)c(=O)cc1[C@@H](NC(=O)Nc1cc(C(F)(F)F)cc(C(F)(F)F)c1)CC2 | 1.7 µM | 2.6 µM | 1.8 µM | 1.5 µM | viability at 0.02 µM (HT-29 [11]): 96%; Activity (HT-29 [12]): 4%; Activity (HT-29 [13]): 1%
COc1cc2c(c(OC)c1OC)-c1ccc(OC)c(=O)cc1[C@@H](NC(=O)Nc1ccccc1)CC2 | 0.012 µM | 0.011 µM | 0.012 µM | 0.01 µM | 
COc1ccc(NC(=O)N[C@H]2CCc3cc(OC)c(OC)c(OC)c3-c3ccc(OC)c(=O)cc32)cc1 | 0.0065 µM | 0.004 µM | 0.013 µM | 0.014 µM | Activity (HT-29 [1]): 55%; Activity (HT-29 [2]): 70%; Activity (HT-29 [3]): 44%; Activity (HT-29 [5]): 35%; Activity (HT-29 [6]): 1%; Activity (HT-29 [7]): 61%; Activity (HT-29 [8]): 95%; viability at 0.005 µM (HT-29 [9]): 64%; Activity (HT-29 [10]): 91%
COc1cc2c(c(OC)c1OC)-c1ccc(OC)c(=O)cc1[C@@H](NC(=O)NC1CCCCC1)CC2 | 0.087 µM | 0.037 µM | 0.089 µM | 0.098 µM | 
COc1cc2c(c(OC)c1OC)-c1ccc(OC)c(=O)cc1[C@@H](NC(=O)Nc1ccc(F)cc1C)CC2 | 0.021 µM | 0.014 µM | 0.01 µM | 0.065 µM | Activity (HT-29 [14]): 26%; Activity (HT-29 [15]): 68%; Activity (HT-29 [16]): 110%; Activity (HT-29 [17]): 90%; viability at 0.015 µM (HT-29 [18]): 73%; Activity (HT-29 [19]): 65%; Activity (HT-29 [20]): 1%; Activity (HT-29 [21]): 63%; Activity (HT-29 [22]): 62%
COc1cc2c(c(OC)c1OC)-c1ccc(OC)c(=O)cc1[C@@H](NC(=O)Nc1ccc(C(F)(F)F)cc1Cl)CC2 | 0.22 µM | 0.19 µM | 0.2 µM | 0.22 µM | 
COc1cc2c(c(OC)c1OC)-c1ccc(OC)c(=O)cc1[C@@H](NC(=O)Nc1ccc(F)cc1Cl)CC2 | 0.005 µM | 0.00175 µM | 0.0012 µM | 0.0017 µM | Activity (HT-29 [1]): 58%; Activity (HT-29 [2]): 64%; Activity (HT-29 [3]): 67%; Activity (HT-29 [5]): 53%; Activity (HT-29 [6]): 1%; Activity (HT-29 [7]): 104%; Activity (HT-29 [8]): 15%; viability at 0.005 µM (HT-29 [9]): 46%; Activity (HT-29 [10]): 80%
COc1cc2c(c(OC)c1OC)-c1ccc(OC)c(=O)cc1[C@@H](NC(=O)Nc1cc(F)cc(F)c1)CC2 | 0.016 µM | 0.01 µM | 0.02 µM | 0.01 µM | 
COc1cc2c(c(OC)c1OC)-c1ccc(OC)c(=O)cc1[C@@H](NC(=O)Nc1c(C)cccc1C)CC2 | 0.242 µM | 0.13 µM | 0.24 µM | 0.218 µM | 
COc1cc2c(c(OC)c1OC)-c1ccc(OC)c(=O)cc1[C@@H](NC(=O)Nc1cccc(Cl)c1)CC2 | 0.008 µM | 0.0043 µM | 0.37 µM | 0.0046 µM | Activity (HT-29 [1]): 104%; Activity (HT-29 [2]): 95%; Activity (HT-29 [3]): 114%; Activity (HT-29 [5]): 37%; Activity (HT-29 [6]): 1%; Activity (HT-29 [7]): 87%; Activity (HT-29 [8]): 15%; viability at 0.005 µM (HT-29 [9]): 62%; Activity (HT-29 [10]): 90%
COc1cc2c(c(OC)c1OC)-c1ccc(OC)c(=O)cc1[C@@H](NC(=O)Nc1ccc3ccccc3c1)CC2 | 0.007 µM | 0.008 µM | 0.01 µM | 0.007 µM | 
COc1cc2c(c(OC)c1OC)-c1ccc(OC)c(=O)cc1[C@@H](NC(=O)Nc1c(Cl)cc(F)cc1Cl)CC2 | 0.02 µM | 0.03 µM | 0.014 µM | 0.092 µM | 
COc1cc2c(c(OC)c1OC)-c1ccc(OC)c(=O)cc1[C@@H](NC(=O)Nc1c(Cl)cccc1Cl)CC2 | 0.022 µM | 0.04 µM | 0.013 µM | 0.042 µM | 
COc1cc2c(c(OC)c1OC)-c1ccc(OC)c(=O)cc1[C@@H](NC(=O)Nc1ccccc1F)CC2 | 0.006 µM | 0.0047 µM | 0.006 µM | 0.005 µM | 
COc1cc2c(c(OC)c1OC)-c1ccc(OC)c(=O)cc1[C@@H](NC(=O)Nc1ccccc1C#N)CC2 | 0.01 µM | 0.011 µM | 0.011 µM | 0.011 µM | 
COc1cc2c(c(OC)c1OC)-c1ccc(OC)c(=O)cc1[C@@H](NC(=O)Nc1ccccc1OC(F)(F)F)CC2 | 0.003 µM | 0.0038 µM | 0.0044 µM | 0.005 µM | 
COc1cc2c(c(OC)c1OC)-c1ccc(OC)c(=O)cc1[C@@H](NC(=O)Nc1cccc3ccccc13)CC2 | 0.016 µM | 0.0111 µM | 0.017 µM | 0.009 µM | 
COc1cc2c(c(OC)c1OC)-c1ccc(OC)c(=O)cc1[C@@H](NC(=O)Nc1ccc(Cl)cc1Cl)CC2 | 0.042 µM | 0.031 µM | 0.024 µM | 0.032 µM | 
